Tests used:
[1] = biological target: T1, 17-beta-hydroxysteroid dehydrogenase type 3 (Rattus norvegicus) (UniProt O54939); assay: Inhibition of 17beta-HSD3 in rat testes microsomes using [14C]-4-androstene-3,17-dione as substrate measured based on 33% of initial enzyme transformation at 1 uM after 2 hrs; settings: Testis
T1 sequence (whole entry): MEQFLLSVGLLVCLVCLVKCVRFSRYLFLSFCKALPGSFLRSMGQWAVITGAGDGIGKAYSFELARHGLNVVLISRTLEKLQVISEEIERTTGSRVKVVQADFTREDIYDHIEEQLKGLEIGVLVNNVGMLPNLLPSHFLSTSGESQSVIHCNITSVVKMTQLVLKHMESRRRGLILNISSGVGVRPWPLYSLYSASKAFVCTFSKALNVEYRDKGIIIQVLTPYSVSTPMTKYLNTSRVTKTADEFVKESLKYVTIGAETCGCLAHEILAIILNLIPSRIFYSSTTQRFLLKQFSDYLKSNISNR
Method in brief: (§1)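 Rat testis microsomes: homogenate in phosphate/sucrose/EDTA buffer pH 7.5 with protease inhibitors, spun 12,500g, then pellet from 100,000g, at 4 °C. Reaction 2 h at 37 °C in 50 mM sodium phosphate pH 7.4, 20% glycerol, 1 mM EDTA, with NADPH and [14C]-Δ4-dione (50 nM). Inhibitor in DMSO. [14C]-T and substrate identified against reference steroids and quantified. Percent transformation and percent inhibition calculated.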

[2] = biological target: T1, 17-beta-hydroxysteroid dehydrogenase type 3 (Rattus norvegicus); assay: Inhibition of 17beta-HSD3 in rat testes microsomes using [14C]-4-androstene-3,17-dione as substrate measured based on 33% of initial enzyme transformation at 10 uM after 2 hrs; settings: Testis; method in brief: as §1
LAPC4 [3] = assay: Androgenic activity in human LAPC4 cells expressing androgen receptor assessed as induction of cell proliferation at 0.1 uM after 3 days by MTS assay relative to control; format: functional
Method in brief: (§2)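 LAPC-4 (AR+) cells in RPMI-1640 with 5% dextran-coated charcoal-treated FBS to remove hormones. Triplicate cultures of 10,000 cells preincubated 24 h at 37 °C, 5% CO2. Compounds from 10^-2 M DMSO stock, diluted in medium, added for 3 days (final DMSO 0.05%; vehicle controls). Growth read by MTS. Androgenicity = % proliferation minus basal set at 100%.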

LAPC4 [4] = assay: Androgenic activity in human LAPC4 cells expressing androgen receptor assessed as induction of cell proliferation at 1 uM after 3 days by MTS assay relative to control; format: functional; method in brief: as §2
[5] = biological target: T1, 17-beta-hydroxysteroid dehydrogenase type 3 (Rattus norvegicus); assay: Inhibition of 17beta-HSD3 in rat testes microsomes using [14C]-4-androstene-3,17-dione as substrate measured based on 33% of initial enzyme transformation at 0.1 uM after 2 hrs; settings: Testis; method in brief: as §1
[6] = biological target: T1, 17-beta-hydroxysteroid dehydrogenase type 3 (Rattus norvegicus); assay: Inhibition of 17beta-HSD3 in rat testes microsomes using [14C]-4-androstene-3,17-dione as substrate measured based on 4% of initial enzyme transformation at 1 uM after 2 hrs; settings: Testis; method in brief: as §1
[7] = biological target: T1, 17-beta-hydroxysteroid dehydrogenase type 3 (Rattus norvegicus); assay: Inhibition of 17beta-HSD3 in rat testes microsomes using [14C]-4-androstene-3,17-dione as substrate measured based on 18% of initial enzyme transformation at 0.01 uM after 2 hrs; settings: Testis; method in brief: as §1
[8] = biological target: T2, 17-beta-hydroxysteroid dehydrogenase type 3 (Homo sapiens) (UniProt P37058); settings: LNCaP, 0.5 uM
T2 sequence (whole entry): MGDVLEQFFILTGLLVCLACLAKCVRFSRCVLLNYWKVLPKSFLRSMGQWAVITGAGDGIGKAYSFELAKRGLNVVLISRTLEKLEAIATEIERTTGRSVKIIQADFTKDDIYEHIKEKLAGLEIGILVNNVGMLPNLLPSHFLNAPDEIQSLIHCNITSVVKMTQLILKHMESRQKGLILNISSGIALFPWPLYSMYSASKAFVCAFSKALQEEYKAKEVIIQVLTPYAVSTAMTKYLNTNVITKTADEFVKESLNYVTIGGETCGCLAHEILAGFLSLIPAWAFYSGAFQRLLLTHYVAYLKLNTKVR

[9] = biological target: T1, 17-beta-hydroxysteroid dehydrogenase type 3 (Rattus norvegicus); assay: Inhibition of 17beta-HSD3 in rat testes microsomes using [14C]-4-androstene-3,17-dione as substrate measured based on 4% of initial enzyme transformation at 10 uM after 2 hrs; settings: Testis; method in brief: as §1
[10] = biological target: T1, 17-beta-hydroxysteroid dehydrogenase type 3 (Rattus norvegicus); assay: Inhibition of 17beta-HSD3 in rat testes microsomes using [14C]-4-androstene-3,17-dione as substrate measured based on 18% of initial enzyme transformation at 0.1 uM after 2 hrs; settings: Testis; method in brief: as §1
[11] = biological target: T3, 17-beta-hydroxysteroid dehydrogenase type 3 (Rattus norvegicus, UniProt O54939); assay: Inhibition of 17beta-HSD3 in rat testes microsomes using [14C]-4-androstene-3,17-dione as substrate after 2 hrs; parameters: species or system Testis; method in brief: as §1
T3 sequence (O54939 whole entry): T1 sequence (whole entry)

[12] = biological target: T1, 17-beta-hydroxysteroid dehydrogenase type 3 (Rattus norvegicus); assay: Inhibition of 17beta-HSD3 in rat testes microsomes using [14C]-4-androstene-3,17-dione as substrate measured based on 18% of initial enzyme transformation at 1 uM after 2 hrs; settings: Testis; method in brief: as §1
[13] = biological target: T1, 17-beta-hydroxysteroid dehydrogenase type 3 (Rattus norvegicus); assay: Ratio of delta4-dione IC50 to compound IC50 for 17beta-HSD3 in rat testes microsomes; settings: Testis
[14] = biological target: T2, 17-beta-hydroxysteroid dehydrogenase type 3 (Homo sapiens); assay: Inhibition of 17beta-HSD3 (unknown origin) expressed in human LNCaP cells using [14C]-4-androstene-3,17-dione as substrate at 1 uM after 3 hrs; format: cell-based
Method in brief: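 LNCaP cells stably transfected with 17β-HSD3, kept under hygromycin, which was omitted during assay. 15,000 cells/well grown 3 days in protocol medium, then given 15 nM [14C]-4-androstene-3,17-dione plus inhibitor in DMSO (final 0.05%) for 3 h. Steroids extracted from medium, separated by TLC and quantified. Percent inhibition of T formation calculated.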

In the case of `C[C@]12CC[C@@]3(C[C@@H]1CC[C@@H]1[C@@H]2CC[C@]2(C)C(=O)CC[C@@H]12)CN(CCCCc1ccccc1)CC(=O)O3`, the inhibition [1] is reported as 91.1%, the inhibition [2] is reported as 91.3% and the Activity (LAPC4 [3]) is reported as 5.3%. The Activity (LAPC4 [4]) was 19.2% and the inhibition [5] was 79.9%.
For `C[C@@H]1CN(S(=O)(=O)c2ccccc2C(F)(F)F)[C@@H](C)CN1C[C@@]1(O)CC[C@@]2(C)[C@@H](CC[C@@H]3[C@@H]2CC[C@]2(C)C(=O)CC[C@@H]32)C1`, the inhibition [6] was 96.4%, the inhibition [1] was 94.4% and the inhibition [2] was 94%. For the same compound, the inhibition [7] was 32.4%, the inhibition [8] was 100% and the Activity (LAPC4 [3]) was 0%. The Activity (LAPC4 [4]) was 0%, the inhibition [9] was 97.1% and the inhibition [5] was 89.4%. The inhibition [10] was 43.7% and the IC50 [11] was 13 nM.
`C[C@]12CC[C@@]3(C[C@@H]1CC[C@@H]1[C@@H]2CC[C@]2(C)C(=O)CC[C@@H]12)CN(CCCc1ccccc1)CC(=O)O3` showed an inhibition [1] of 90.5%, an inhibition [2] of 92.3% and an Activity (LAPC4 [3]) of 64.9%. For the same compound, the Activity (LAPC4 [4]) was 55.5% and the inhibition [5] was 74.9%.
`C[C@]12CC[C@@]3(C[C@@H]1CC[C@@H]1[C@@H]2CC[C@]2(C)C(=O)CC[C@@H]12)CN(C(=O)c1ccc(C(F)(F)F)cc1)CC(=O)O3` gave an inhibition [12] of 87.1%, a Ratio IC50 [13] of 2 and an inhibition [7] of 24.3%. For the same compound, the Activity (LAPC4 [3]) was 0%, the inhibition [14] was 40% and the Activity (LAPC4 [4]) was 0%. It also gave an inhibition [10] of 45.4% and an IC50 [11] of 88 nM.
`C[C@]12CCC(=O)C=C1CC[C@@H]1[C@@H]2CC[C@]2(C)C(=O)CC[C@@H]12` [ANDROSTENEDIONE] showed an IC50 [11] of 169 nM.
`O=C1OC2(CCCCC2)CN(Cc2ccccc2)[C@H]1Cc1ccccc1` was tested, and the inhibition [2] was 29.2%.
`C[C@]12CC[C@@]3(C[C@@H]1CC[C@@H]1[C@@H]2CC[C@]2(C)C(=O)CC[C@@H]12)CN(Cc1ccccc1)CC(=O)O3` showed an inhibition [6] of 90.9%, an inhibition [12] of 89.2% and an inhibition [1] of 91.6%. For the same compound, the inhibition [2] was 94.3%, the inhibition [7] was 27.2% and the Activity (LAPC4 [3]) was 8.1%. The Activity (LAPC4 [4]) was 30.5%, the inhibition [9] was 95.2% and the inhibition [5] was 80.8%. The inhibition [10] was 56%.
For `O=C1OC2(CCCCC2)CN[C@H]1Cc1ccccc1`, the inhibition [2] was 20.6%.
Work on `C[C@]12CC[C@@]3(C[C@@H]1CC[C@@H]1[C@@H]2CC[C@]2(C)C(=O)CC[C@@H]12)CN(Cc1ccc(OC(F)(F)F)cc1)CC(=O)O3` yielded an inhibition [1] of 93.8%, an inhibition [2] of 95.7% and an Activity (LAPC4 [3]) of 45.9%. For the same compound, the Activity (LAPC4 [4]) was 74.9% and the inhibition [5] was 79%.
With `C[C@]12CC[C@@]3(C[C@@H]1CC[C@@H]1[C@@H]2CC[C@]2(C)C(=O)CC[C@@H]12)CN(Cc1ccc(OCc2ccccc2)cc1)CC(=O)O3` the inhibition [1] was 90.8%, the inhibition [2] was 93.4% and the Activity (LAPC4 [3]) was 0%. For the same compound, the Activity (LAPC4 [4]) was 16.7% and the inhibition [5] was 80.4%.
For `C[C@]12CC[C@@]3(C[C@@H]1CC[C@@H]1[C@@H]2CC[C@]2(C)C(=O)CC[C@@H]12)CN(CCc1ccccc1)CC(=O)O3`, the inhibition [1] was 92.2%, the inhibition [2] was 95.2% and the Activity (LAPC4 [3]) was 48.9%. For the same compound, the Activity (LAPC4 [4]) was 79.7% and the inhibition [5] was 78.5%.
`C[C@]12CC[C@@]3(C[C@@H]1CC[C@@H]1[C@@H]2CC[C@]2(C)C(=O)CC[C@@H]12)CN(Cc1ccc(Br)cc1)CC(=O)O3` was tested, and the inhibition [1] was 92.9%, the inhibition [2] was 91.6% and the Activity (LAPC4 [3]) was 21.8%. The Activity (LAPC4 [4]) was 45.7% and the inhibition [5] was 79.1%.
Compound `C[C@]12CC[C@@H](O)C[C@@H]1CC[C@@H]1[C@@H]2CC[C@]2(C)C(=O)CC[C@@H]12` [ANDROSTERONE] has an IC50 [11] of 90 nM.
For `C[C@]12CC[C@@]3(C[C@@H]1CC[C@@H]1[C@@H]2CC[C@]2(C)C(=O)CC[C@@H]12)CN(Cc1ccc(-c2ccccc2)cc1)CC(=O)O3`, the inhibition [1] was 93.1%, the inhibition [2] was 95.2% and the Activity (LAPC4 [3]) was 47.7%. The Activity (LAPC4 [4]) was 55.1% and the inhibition [5] was 81.9%.
For `C[C@]12CC[C@@]3(C[C@@H]1CC[C@@H]1[C@@H]2CC[C@]2(C)C(=O)CC[C@@H]12)CN(S(=O)(=O)c1ccc(C(F)(F)F)cc1)CC(=O)O3`, the inhibition [12] was 85.1%, the Ratio IC50 [13] was 6 and the inhibition [7] was 32.9%. For the same compound, the Activity (LAPC4 [3]) was 0%, the inhibition [14] was 10% and the Activity (LAPC4 [4]) was 0%. The inhibition [10] was 48.6% and the IC50 [11] was 28 nM.
`COC(=O)[C@@H](CC(C)C)N1C[C@]2(CC[C@@]3(C)[C@@H](CC[C@@H]4[C@@H]3CC[C@]3(C)C(=O)CC[C@@H]43)C2)OC1=O` was tested, and the inhibition [6] was 76.9%, the inhibition [12] was 73.6% and the Activity (LAPC4 [3]) was 1.5%. It also gave an Activity (LAPC4 [4]) of 21.9%, an inhibition [9] of 67.8% and an inhibition [10] of 55.4%.
For `C[C@]12CC[C@@]3(C[C@@H]1CC[C@@H]1[C@@H]2CC[C@]2(C)C(=O)CC[C@@H]12)CN(CCc1ccc(C(F)(F)F)cc1)CC(=O)O3`, the inhibition [1] was 92.1%, the inhibition [2] was 93.3% and the Activity (LAPC4 [3]) was 40.2%. The Activity (LAPC4 [4]) was 76.1% and the inhibition [5] was 70.7%.
`C[C@]12CC[C@@]3(C[C@@H]1CC[C@@H]1[C@@H]2CC[C@]2(C)C(=O)CC[C@@H]12)CN(Cc1ccc(C(F)(F)F)cc1)CC(=O)O3` showed an inhibition [1] of 94%, an inhibition [2] of 91.2% and an Activity (LAPC4 [3]) of 12.3%. For the same compound, the Activity (LAPC4 [4]) was 31.7% and the inhibition [5] was 83.4%.
